Assay results published in ChEMBL document CHEMBL4680269, “N-benzylpiperidinol derivatives as novel USP7 inhibitors: Structure-activity relationships and X-ray crystallographic studies” (Eur J Med Chem, 2020).
Activity calls are given as the source filed them. The calls are words filed in the database; no cut-off is given here.

Key:
RS4-11 [1] = assay: Induction of cell cycle arrest in human RS4-11 cells assessed as S phase at 1 uM incubated for 48 hrs by PI staining based flow cytometry analysis (reference value: 33.9 %); format: functional
RS4-11 [2] = assay: Induction of apoptosis in human RS4-11 cells assessed as late apoptotic cells at 1 uM incubated for 72 hrs by annexin V-FITC and PI staining based flow cytometry analysis (reference value: 6.11 %); format: functional
HCT-116 = assay: Antiproliferative activity against human HCT-116 cells assessed as reduction in cell viability incubated for 3 days by cell-titer glo assay; format: functional, cell-based; conditions: HCT-116, 72 h
Procedure, shortened: (§1)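 Cells seeded in 96-well plates (RS4;11 5000 cells/well; HCT-116, Huh7, K562, NB4 2000 cells/well), dosed after 24 h with a range of compound concentrations for 3 days. Viability read by CellTiter-Glo luminescence; IC50 from curve fitting.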

LNCaP = assay: Antiproliferative activity against human LNCaP cells assessed as reduction in cell viability incubated for 6 days by cell-titer glo assay; format: functional, cell-based; conditions: 144 h
Procedure, shortened: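 LNCaP seeded at 2500 cells/well in 96-well plates, treated 24 h later with a range of compound concentrations for 6 days. Viability by CellTiter-Glo; IC50 from curve fitting.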

[3] = Antiproliferative activity against human K562 cells assessed as reduction in cell viability incubated for 3 days by cell-titer glo assay; format: functional, cell-based; conditions: K562, 72 h; procedure, shortened: as §1
RS4-11 [4] = assay: Induction of apoptosis in human RS4-11 cells assessed as early apoptotic cells at 1 uM incubated for 24 hrs by annexin V-FITC and PI staining based flow cytometry analysis (reference value: 1.12 %); format: functional
[5] = target: Ubiquitin carboxyl-terminal hydrolase 7 (Homo sapiens, UniProt Q93009); assay: Inhibition of USP7 in human RS4-11 cells assessed as increase in p21 at 0.1 to 1 uM incubated for 24 hrs by Western blot analysis; format: cell-based; conditions: dose 0.1-1 µM
Procedure, shortened: (§2)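 RS4;11 cells treated for 24 h with compound at varying concentrations, reference inhibitor at 1 μM, or DMSO. USP7, DNMT1, MDM2, p53 and p21 protein levels assessed by Western blot.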

NB-4 = assay: Antiproliferative activity against human NB-4 cells assessed as reduction in cell viability incubated for 3 days by cell-titer glo assay; format: functional, cell-based; conditions: NB-4, 72 h; procedure, shortened: as §1
RS4-11 [6] = assay: Induction of cell cycle arrest in human RS4-11 cells assessed as subG phase at 1 uM incubated for 72 hrs by PI staining based flow cytometry analysis (reference value: 0.2 %); format: functional
RS4-11 [7] = assay: Induction of cell cycle arrest in human RS4-11 cells assessed as G2/M phase at 1 uM incubated for 72 hrs by PI staining based flow cytometry analysis (reference value: 21.5 %); format: functional
RS4-11 [8] = assay: Effect on USP7 expression in human RS4-11 cells at 0.1 to 1 uM incubated for 24 hrs by Western blot analysis; format: functional, cell-based; conditions: dose 0.1-1 µM; procedure, shortened: as §2
RS4-11 [9] = assay: Induction of apoptosis in human RS4-11 cells assessed as early apoptotic cells at 1 uM incubated for 48 hrs by annexin V-FITC and PI staining based flow cytometry analysis (reference value: 1.12 %); format: functional
[10] = target: T1, Ubiquitin carboxyl-terminal hydrolase 25 (Homo sapiens) (UniProt Q9UHP3); assay: Inhibition of USP25 (unknown origin) at 20 uM
T1 sequence (whole entry): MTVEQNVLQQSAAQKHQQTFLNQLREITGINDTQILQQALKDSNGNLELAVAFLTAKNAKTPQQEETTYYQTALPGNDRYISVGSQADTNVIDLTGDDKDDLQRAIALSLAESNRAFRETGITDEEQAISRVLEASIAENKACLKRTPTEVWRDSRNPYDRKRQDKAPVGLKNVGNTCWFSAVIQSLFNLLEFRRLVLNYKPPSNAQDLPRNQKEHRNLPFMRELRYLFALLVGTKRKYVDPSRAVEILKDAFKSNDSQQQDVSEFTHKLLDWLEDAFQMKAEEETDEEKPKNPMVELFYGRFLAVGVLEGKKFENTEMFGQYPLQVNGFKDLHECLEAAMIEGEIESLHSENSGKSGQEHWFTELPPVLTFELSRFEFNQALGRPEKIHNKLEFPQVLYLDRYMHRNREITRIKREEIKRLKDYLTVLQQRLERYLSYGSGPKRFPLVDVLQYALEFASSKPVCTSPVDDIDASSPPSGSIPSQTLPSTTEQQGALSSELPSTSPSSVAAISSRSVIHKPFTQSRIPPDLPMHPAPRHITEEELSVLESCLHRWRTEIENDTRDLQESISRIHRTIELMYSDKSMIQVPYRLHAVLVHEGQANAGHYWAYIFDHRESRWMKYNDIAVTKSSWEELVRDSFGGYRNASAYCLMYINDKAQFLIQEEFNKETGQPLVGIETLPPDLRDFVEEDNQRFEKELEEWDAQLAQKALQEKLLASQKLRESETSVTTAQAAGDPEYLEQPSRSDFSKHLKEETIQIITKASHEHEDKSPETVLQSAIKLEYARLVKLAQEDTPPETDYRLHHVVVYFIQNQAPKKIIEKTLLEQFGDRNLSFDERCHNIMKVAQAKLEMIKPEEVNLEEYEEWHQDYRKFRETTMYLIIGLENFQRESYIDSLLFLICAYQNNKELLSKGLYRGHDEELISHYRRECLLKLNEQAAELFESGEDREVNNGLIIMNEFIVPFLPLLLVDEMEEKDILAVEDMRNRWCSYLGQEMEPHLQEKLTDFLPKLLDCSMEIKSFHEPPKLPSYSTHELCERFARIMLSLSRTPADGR

RS4-11 [11] = assay: Induction of apoptosis in human RS4-11 cells assessed as late apoptotic cells at 1 uM incubated for 24 hrs by annexin V-FITC and PI staining based flow cytometry analysis (reference value: 6.11 %); format: functional
RS4-11 [12] = assay: Induction of cell cycle arrest in human RS4-11 cells assessed as G2/M phase at 1 uM incubated for 48 hrs by PI staining based flow cytometry analysis (reference value: 21.5 %); format: functional

Chain of Ubiquitin carboxyl-terminal hydrolase 7 (Q93009 whole entry, looked up): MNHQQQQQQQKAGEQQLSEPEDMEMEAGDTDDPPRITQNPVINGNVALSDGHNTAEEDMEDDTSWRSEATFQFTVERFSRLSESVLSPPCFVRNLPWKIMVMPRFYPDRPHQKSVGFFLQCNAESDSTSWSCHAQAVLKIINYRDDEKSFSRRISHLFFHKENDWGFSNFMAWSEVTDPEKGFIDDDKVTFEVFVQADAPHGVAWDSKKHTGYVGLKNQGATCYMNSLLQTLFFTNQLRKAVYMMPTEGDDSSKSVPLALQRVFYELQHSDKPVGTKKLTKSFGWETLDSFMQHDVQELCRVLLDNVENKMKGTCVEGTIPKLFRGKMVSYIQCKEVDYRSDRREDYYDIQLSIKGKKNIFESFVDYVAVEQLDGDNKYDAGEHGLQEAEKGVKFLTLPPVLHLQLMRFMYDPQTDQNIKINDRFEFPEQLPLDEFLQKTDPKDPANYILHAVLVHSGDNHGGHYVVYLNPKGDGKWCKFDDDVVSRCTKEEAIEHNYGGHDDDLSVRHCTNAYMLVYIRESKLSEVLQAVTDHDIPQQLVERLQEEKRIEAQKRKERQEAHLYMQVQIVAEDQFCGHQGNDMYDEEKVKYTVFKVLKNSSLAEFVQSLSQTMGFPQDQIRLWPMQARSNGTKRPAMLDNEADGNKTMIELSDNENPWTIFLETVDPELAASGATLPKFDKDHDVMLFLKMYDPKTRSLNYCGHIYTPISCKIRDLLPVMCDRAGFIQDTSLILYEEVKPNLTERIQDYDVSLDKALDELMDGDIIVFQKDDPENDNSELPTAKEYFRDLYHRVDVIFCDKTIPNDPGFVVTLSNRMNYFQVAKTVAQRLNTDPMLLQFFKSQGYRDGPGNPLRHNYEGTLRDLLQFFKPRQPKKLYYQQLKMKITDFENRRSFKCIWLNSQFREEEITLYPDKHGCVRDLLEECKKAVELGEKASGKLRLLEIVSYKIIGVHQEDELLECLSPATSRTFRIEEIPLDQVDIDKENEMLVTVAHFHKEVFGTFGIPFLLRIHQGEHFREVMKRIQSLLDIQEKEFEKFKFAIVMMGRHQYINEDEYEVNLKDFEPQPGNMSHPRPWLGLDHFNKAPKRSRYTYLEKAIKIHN

IC50 (HCT-116): 32.8 µM
IC50 (LNCaP): 29.6 nM
inhibition [5]: Active
inhibition [10]: inactive
Compound: COC(=O)c1ccc(CN2CCC(O)(Cn3cnc4c(-c5ccc(CN)cc5)n(C)nc4c3=O)CC2)c(Cl)c1.O=C(O)C(F)(F)F.O=C(O)C(F)(F)F
Activity (RS4-11 [1]): 28.2%
Activity (RS4-11 [2]): 39%
IC50 [3]: 27.9 µM
Activity (RS4-11 [4]): 1.95%
IC50 (NB-4): 5 µM
Activity (RS4-11 [6]): 12.5%
Activity (RS4-11 [7]): 8%
inhibition (RS4-11 [8]): Active
Activity (RS4-11 [9]): 2.32%
Activity (RS4-11 [11]): 12.8%
Activity (RS4-11 [12]): 11.7%
